Key:
Assay type in all cases: ADME
[1] = Acid base constant value for N1 atom; settings: read-out: pKa1
Procedure, shortened: (§1)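 Potentiometric titration: the polyamine hydrochloride salt was first converted to the free amine by adding base, then titrated in 0.1 N KCl. Each nitrogen's pKa was estimated by a nonlinear least-squares computer fit of the titration curve. Fractions of the protonated species were then simulated from the measured pKa values.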

[2] = Acid base constant value for N3 atom; settings: read-out: pKa3; procedure, shortened: as §1
[3] = Acid base constant value for N2 atom; settings: read-out: pKa2; procedure, shortened: as §1
[4] = Acid base constant value for N4 atom; settings: read-out: pKa4; procedure, shortened: as §1

Row | SMILES | pKa [1] | pKa [2] | pKa [3] | pKa [4]
1 | C(CCNC1CCNCC1)CNC1CCNCC1 | 11.4 | 9.02 | 10.7 | 7.6
2 | C(CCNCCC1CCNCC1)CNCCC1CCNCC1 | 10.9 | 10 | 10.8 | 9.1
3 | c1cc(NCCCNc2ccncc2)ccn1 | 9.55 | < 2 | 9.14 | < 2
4 | NCCCCNCCCCNCCCCN | 11.2 | 9.57 | 10.4 | 8.72
5 | C(CNC1CCNCC1)CNC1CCNCC1 | 11.2 | 8.88 | 10.7 | 7.14

More lines, now with the values ahead:

Row | pKa [1] | pKa [2] | pKa [3] | pKa [4] | SMILES
6 | 10.8 | 8.51 | 9.91 | 7.68 | CCNCCCNCCCNCCCNCC [BIS(ETHYL)NORSPERMINE]
7 | 11.1 | 9.73 | 10.8 | 8.91 | CCNCCCCNCCCCNCCCCNCC [DIETHYLHOMOSPERMINE]
8 | 10.6 | 8.35 | 9.8 | 7.51 | NCCCNCCCNCCCN [THERMINE]
9 | 11.2 | 9.42 | 10.8 | 8.25 | CCNCCCNCCCCNCCCNCC [BIS(ETHYL)SPERMINE]

— ChEMBL document CHEMBL1129465, “Polyamine analogue regulation of NMDA MK-801 binding: a structure-activity study” (J Med Chem, 1996)
